Test results published in ChEMBL document CHEMBL1148309, “Roles of conformational and positional adaptability in structure-based design of TMC125-R165335 (etravirine) and related non-nucleoside reverse transcriptase inhibitors that are highly potent and effective against wild-type and drug-resistant HIV-1 variants” (J Med Chem, 2004).

How the values were obtained:
Assay type in all cases: functional, organism-based
[1] = tested on: Human immunodeficiency virus 1; experiment: Potency evaluated against NNRTI-Resistant HIV-1 strain Tyr181Cys
How it was run: (§1)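 Test compound dilutions in microtiter wells; HIV added at 200-250 CCID50/well and MT4 cells at 3 × 10^4 cells/well (final). Incubated 5 days at 37 °C, 5% CO2. Cytopathic effect of replicating virus read by MTT tetrazolium colorimetry. EC50 is the dose achieving 50% infection.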

[2] = tested on: Human immunodeficiency virus 1; experiment: Potency evaluated against NNRTI-Resistant HIV-1 strain Lys103Asn; how it was run: as §1
[3] = tested on: Human immunodeficiency virus 1; experiment: Potency evaluated against NNRTI-Resistant HIV-1 strain Tyr188Leu; how it was run: as §1
[4] = tested on: Human immunodeficiency virus 1; experiment: Potency evaluated against NNRTI-Resistant HIV-1 strain Gly190Ala; how it was run: as §1
[5] = tested on: Human immunodeficiency virus 1; experiment: Potency evaluated against wild type HIV-1 strain IIIB; how it was run: as §1
[6] = tested on: Human immunodeficiency virus 1; experiment: Potency evaluated against NNRTI-Resistant HIV-1 strain Leu100Ile; how it was run: as §1
[7] = tested on: Human immunodeficiency virus 1; experiment: Potency evaluated against NNRTI-Resistant HIV-1 strain Val106Ala; how it was run: as §1

Row | SMILES | EC50 [1] | EC50 [2] | EC50 [3] | EC50 [4] | EC50 [5] | EC50 [6] | EC50 [7]
1 | CC(C)Nc1cccnc1N1CCN(C(=O)c2cc3cc(NS(C)(=O)=O)ccc3[nH]2)CC1 [DELAVIRDINE] | 1340 nM | 1700 nM | 178 nM | 38 nM | 16 nM | 3470 nM | 2240 nM
2 | Cc1cc(C#N)cc(C)c1Oc1nc(Nc2ccc(C#N)cc2)nc(N)c1Br [ETRAVIRINE] | 6 nM | […] | 3 nM | […] | 20 nM | 3 nM | 2 nM
3 | Cc1cc(C)c(Nc2ccnc(Nc3ccc(C#N)cc3)n2)c(C)c1 [DAPIVIRINE] | 8 nM | 4 nM | 40 nM | 1 nM | 1 nM | 16 nM | 3 nM
4 | N#Cc1ccc(Nc2nc(N)nc(Cc3c(Cl)cccc3Cl)n2)cc1 | 277 nM | 41 nM | 431 nM | 1 nM | 2 nM | 293 nM | 26 nM
5 | CC(=O)c1ccc(C)cc1N[C@@H](C(N)=O)c1c(Br)cccc1Br [(R)-LOVIRIDE] | 15800 nM | 1260 nM | 50100 nM | 2510 nM | 5 nM | 50 nM | 1000 nM
6 | Cc1ccnc2c1NC(=O)c1cccnc1N2C1CC1 [NEVIRAPINE] | 5350 nM | 2470 nM | > 100000 nM | 3460 nM | 85 nM | 638 nM | 2410 nM
7 | Cc1cc(C#N)cc(C)c1Oc1nc(Nc2ccc(C#N)cc2)nc(CO)c1Br | 6 nM | 4 nM | 6 nM | 1 nM | 4 nM | 2 nM | 2 nM
8 | N#Cc1ccc(NC(=S)NC(=N)Cc2c(Cl)cccc2Cl)cc1 | 511 nM | 589 nM | 318 nM | 2 nM | 3 nM | 513 nM | 382 nM
9 | N#Cc1ccc(Nc2nc(N)nc(Cc3c(Cl)ccc4[nH]ccc34)n2)cc1 | 250 nM | 63 nM | 1000 nM | 3 nM | 3 nM | 1000 nM | 63 nM
10 | N#Cc1ccc(Nc2nc(N)nc(Oc3c(Cl)cccc3Cl)n2)cc1 | 250 nM | 79 nM | 320 nM |  | 3 nM | 320 nM | 100 nM
